Laboratory results from ChEMBL document CHEMBL1781959, “Synthesis and in vitro antitumor activity of substituted quinazoline and quinoxaline derivatives: search for anticancer agent” (Eur J Med Chem, 2011).

Legend:
Assay type in all cases: functional
SK-OV-3 = experiment: Anticancer activity against human SKOV3 cells assessed as cell growth promotion at 10^-5 M after 48 hrs by SRB assay relative to control
[1] = Anticancer activity against human Hs 578T cells assessed as cell growth promotion at 10^-5 M after 48 hrs by SRB assay relative to control
MDA-MB-231 = experiment: Anticancer activity against human MDA-MB-231 cells assessed as cell growth promotion at 10^-5 M after 48 hrs by SRB assay relative to control
HL-60(TB) = experiment: Anticancer activity against human HL-60(TB) cells assessed as cell growth promotion at 10^-5 M after 48 hrs by SRB assay relative to control
Summary of the method: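 NCI-60 single-dose screen: compound at 10^-5 M, 48 h at 37 °C, 5% CO2; cells grown in RPMI 1640 with 5% FBS and 2 mM L-glutamine, pre-incubated 24 h before dosing. Adherent cells fixed with cold TCA; endpoint is sulforhodamine B protein staining. Percent growth of treated cells is reported relative to untreated control.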

UACC-62 = experiment: Anticancer activity against human UACC62 cells assessed as cell growth promotion at 10^-5 M after 48 hrs by SRB assay relative to control
KM12 = experiment: Anticancer activity against human KM12 cells assessed as cell growth promotion at 10^-5 M after 48 hrs by SRB assay relative to control
NCI-H460 = experiment: Anticancer activity against human NCI-H460 cells assessed as cell growth promotion at 10^-5 M after 48 hrs by SRB assay relative to control
SW-620 = experiment: Anticancer activity against human SW620 cells assessed as cell growth promotion at 10^-5 M after 48 hrs by SRB assay relative to control
K562 = experiment: Anticancer activity against human K562 cells assessed as cell growth promotion at 10^-5 M after 48 hrs by SRB assay relative to control
OVCAR-8 = experiment: Anticancer activity against human OVCAR8 cells assessed as cell growth promotion at 10^-5 M after 48 hrs by SRB assay relative to control
A549 = experiment: Anticancer activity against human A549 cells assessed as cell growth promotion at 10^-5 M after 48 hrs by SRB assay relative to control
DU-145 = experiment: Anticancer activity against human DU145 cells assessed as cell growth promotion at 10^-5 M after 48 hrs by SRB assay relative to control
SF-295 = experiment: Anticancer activity against human SF295 cells assessed as cell growth promotion at 10^-5 M after 48 hrs by SRB assay relative to control
NCI-H322M = experiment: Anticancer activity against human NCI-H322M cells assessed as cell growth promotion at 10^-5 M after 48 hrs by SRB assay relative to control
786-0 = experiment: Anticancer activity against human 786-0 cells assessed as cell growth promotion at 10^-5 M after 48 hrs by SRB assay relative to control
IGROV-1 = experiment: Anticancer activity against human IGROV1 cells assessed as cell growth promotion at 10^-5 M after 48 hrs by SRB assay relative to control
PC-3 = experiment: Anticancer activity against human PC3 cells assessed as cell growth promotion at 10^-5 M after 48 hrs by SRB assay relative to control
OVCAR-5 = experiment: Anticancer activity against human OVCAR5 cells assessed as cell growth promotion at 10^-5 M after 48 hrs by SRB assay relative to control
LOX IMVI = experiment: Anticancer activity against human LOXIMVI cells assessed as cell growth promotion at 10^-5 M after 48 hrs by SRB assay relative to control
MOLT-4 = experiment: Anticancer activity against human MOLT4 cells assessed as cell growth promotion at 10^-5 M after 48 hrs by SRB assay relative to control
SK-MEL-28 = experiment: Anticancer activity against human SK-MEL-28 cells assessed as cell growth promotion at 10^-5 M after 48 hrs by SRB assay relative to control
MCF7 = experiment: Anticancer activity against human MCF7 cells assessed as cell growth promotion at 10^-5 M after 48 hrs by SRB assay relative to control
Malme-3M = experiment: Anticancer activity against human MALME-3M cells assessed as cell growth promotion at 10^-5 M after 48 hrs by SRB assay relative to control
TK-10 = experiment: Anticancer activity against human TK10 cells assessed as cell growth promotion at 10^-5 M after 48 hrs by SRB assay relative to control
OVCAR-3 = experiment: Anticancer activity against human OVCAR3 cells assessed as cell growth promotion at 10^-5 M after 48 hrs by SRB assay relative to control
SK-MEL-5 = experiment: Anticancer activity against human SK-MEL-5 cells assessed as cell growth promotion at 10^-5 M after 48 hrs by SRB assay relative to control
COLO 205 = experiment: Anticancer activity against human COLO205 cells assessed as cell growth promotion at 10^-5 M after 48 hrs by SRB assay relative to control
HCT-116 = experiment: Anticancer activity against human HCT116 cells assessed as cell growth promotion at 10^-5 M after 48 hrs by SRB assay relative to control
EKVX = experiment: Anticancer activity against human EKVX cells assessed as cell growth promotion at 10^-5 M after 48 hrs by SRB assay relative to control
NCI/ADR-RES = experiment: Anticancer activity against human NCI/ADR-RES cells assessed as cell growth promotion at 10^-5 M after 48 hrs by SRB assay relative to control
HOP-62 = experiment: Anticancer activity against human HOP62 cells assessed as cell growth promotion at 10^-5 M after 48 hrs by SRB assay relative to control
MDA-MB-468 = experiment: Anticancer activity against human MDA-MB-468 cells assessed as cell growth promotion at 10^-5 M after 48 hrs by SRB assay relative to control
NCI-H23 = experiment: Anticancer activity against human NCI-H23 cells assessed as cell growth promotion at 10^-5 M after 48 hrs by SRB assay relative to control
SF-268 = experiment: Anticancer activity against human SF268 cells assessed as cell growth promotion at 10^-5 M after 48 hrs by SRB assay relative to control
HCC 2998 = experiment: Anticancer activity against human HCC2998 cells assessed as cell growth promotion at 10^-5 M after 48 hrs by SRB assay relative to control
SF-539 = experiment: Anticancer activity against human SF539 cells assessed as cell growth promotion at 10^-5 M after 48 hrs by SRB assay relative to control
T47D = experiment: Anticancer activity against human T47D cells assessed as cell growth promotion at 10^-5 M after 48 hrs by SRB assay relative to control
A498 = experiment: Anticancer activity against human A498 cells assessed as cell growth promotion at 10^-5 M after 48 hrs by SRB assay relative to control

| SMILES | Activity [1] | Activity (MDA-MB-231) | Activity (HL-60(TB)) | Activity (UACC-62) | Activity (KM12) | Activity (NCI-H460) | Activity (SW-620) | Activity (K562) | Activity (OVCAR-8) | Activity (A549) | Activity (DU-145) | Activity (SF-295) | Activity (786-0) | Activity (IGROV-1) | Activity (PC-3) | Activity (OVCAR-5) | Activity (LOX IMVI) | Activity (MOLT-4) | Activity (SK-MEL-28) | Activity (MCF7) | further results |
| --- | --- | --- | --- | --- | --- | --- | --- | --- | --- | --- | --- | --- | --- | --- | --- | --- | --- | --- | --- | --- | --- |
| O=C(Nc1ccccc1C(=O)Nc1ccc(/C=C/c2ccc(Cl)cc2)cc1)c1ccccc1 | 67.95% | 81.11% | 94.11% | 79.67% | 64.38% | 72.92% | 99.16% | 57.81% | 88.85% | 70.02% | 107% | 52.07% | 75.14% | 89.85% | 65.2% | 123% | 74.93% | 59.17% | 101% | 82.72% | Activity (SK-OV-3): 95.35%; Activity (NCI-H322M): 89.27%; Activity (Malme-3M): 91.75%; Activity (TK-10): 123%; Activity (OVCAR-3): 86.93%; Activity (SK-MEL-5): 82.15%; Activity (COLO 205): 124%; Activity (HCT-116): 49.35%; Activity (EKVX): 86.68%; Activity (NCI/ADR-RES): 95.06%; Activity (HOP-62): 105%; Activity (MDA-MB-468): 83.46%; Activity (NCI-H23): 73.51%; Activity (SF-268): 82.84%; Activity (HCC 2998): 78.38%; Activity (SF-539): 91.8%; Activity (T47D): 82.14% |
| N#Cc1ccc(/C=C/c2nc3ccccc3nc2SCc2nc3ccccc3[nH]2)cc1 | 107% | 97.02% | 94.7% | 100% | 104% | 104% | 98.13% | 99.2% | 103% | 93.12% | 103% | 127% | 90.69% | 103% | 103% | 104% | 100% | 88.59% | 88.08% | 101% | Activity (NCI-H322M): 120%; Activity (A498): 105%; Activity (Malme-3M): 90.35%; Activity (TK-10): 86.49%; Activity (OVCAR-3): 110%; Activity (SK-MEL-5): 101%; Activity (COLO 205): 105%; Activity (HCT-116): 88.47%; Activity (EKVX): 99.04%; Activity (NCI/ADR-RES): 103%; Activity (HOP-62): 99.49%; Activity (MDA-MB-468): 104%; Activity (NCI-H23): 105%; Activity (SF-268): 109%; Activity (SF-539): 125% |
| Oc1ccc(/C=C/c2nc3ccccc3nc2SCc2nc3ccccc3[nH]2)cc1 | 110% | 95.18% | 84.38% | 96.99% | 98.91% | 95.51% | 95.64% | 107% | 100% | 85.66% | 97.51% | 82.46% | 94.31% | 71.03% | 96.98% | 102% | 95.29% | 75.47% | 102% | 89.91% | Activity (A498): 88.72%; Activity (Malme-3M): 86.88%; Activity (TK-10): 107%; Activity (OVCAR-3): 102%; Activity (SK-MEL-5): 95.26%; Activity (COLO 205): 119%; Activity (HCT-116): 89.77%; Activity (EKVX): 92.68%; Activity (NCI/ADR-RES): 100%; Activity (HOP-62): 101%; Activity (MDA-MB-468): 114%; Activity (NCI-H23): 102%; Activity (SF-268): 91.53%; Activity (HCC 2998): 123%; Activity (SF-539): 111% |
| CN(C)c1ccc(/C=C/c2nc3ccccc3nc2SCc2nc3ccccc3[nH]2)cc1 | 119% | 89.23% | 87.19% | 84.34% | 104% | 104% | 102% | 105% | 108% | 97.05% | 95.35% | 104% | 90.32% | 116% | 119% | 102% | 103% | 84.64% | 124% | 77.51% | Activity (NCI-H322M): 97.59%; Activity (A498): 88.48%; Activity (Malme-3M): 102%; Activity (TK-10): 113%; Activity (OVCAR-3): 107%; Activity (SK-MEL-5): 97.96%; Activity (COLO 205): 110%; Activity (HCT-116): 87.81%; Activity (EKVX): 92.96%; Activity (NCI/ADR-RES): 106%; Activity (HOP-62): 100%; Activity (MDA-MB-468): 109%; Activity (NCI-H23): 102%; Activity (SF-268): 107%; Activity (HCC 2998): 90.32%; Activity (SF-539): 85.81% |
| Oc1ccccc1/C=C/c1nc2ccccc2nc1SCc1nc2ccccc2[nH]1 | 48.8% | 53.69% | 26.78% | 58.04% | 77.92% | 80.34% | 93.22% | 77.33% | 75.12% | 77.16% | 76.88% | 93.22% | 89.92% | 59.92% | 63.9% | 86.09% | 78.17% | 57.51% | 95.95% | 51.8% | Activity (NCI-H322M): 80.01%; Activity (A498): 92.56%; Activity (Malme-3M): 83.19%; Activity (TK-10): 43.48%; Activity (OVCAR-3): 81.53%; Activity (SK-MEL-5): 68.43%; Activity (COLO 205): 96.37%; Activity (HCT-116): 65.39%; Activity (EKVX): 60.4%; Activity (NCI/ADR-RES): 82.43%; Activity (HOP-62): 73.71%; Activity (MDA-MB-468): 59.53%; Activity (NCI-H23): 76.93%; Activity (SF-268): 81.66%; Activity (HCC 2998): 102%; Activity (SF-539): 97.28% |
